Measured values reported in ChEMBL document CHEMBL1157589, “Antifungal 3,5-disubstituted furanones: From 5-acyloxymethyl to 5-alkylidene derivatives” (Bioorg Med Chem, 2010).
In brackets after ≈: the same amount, converted by molar mass.

What was measured:
[1] = test system: Candida albicans; test: Antifungal activity against Candida albicans ATCC 44859 after 48 hrs by microdilution method; format: functional; conditions: ATCC 44859, 48 h
Summary of the method: (§1)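 Yeasts held on Sabouraud dextrose agar. MIC by NCCLS M27-A broth microdilution in RPMI 1640 with L-glutamine, buffered with 0.165 M MOPS to pH 7.0. Compounds in DMSO (≤2% final), twofold dilutions 500–0.48. Final inoculum 5 × 10³ ± 0.2 cfu mL⁻¹. Incubated at 35 °C; absorbance at 540 nm read at 24 and 48 h. MIC is 80% growth inhibition versus control; run twice in duplicate.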

[2] = test system: Candida albicans; test: Antifungal activity against Candida albicans ATCC 90028 after 24 hrs by microdilution method; format: functional; conditions: ATCC 90028, 24 h; summary of the method: as §1
[3] = test system: Candida albicans; test: Antifungal activity against Candida albicans ATCC 90028 after 48 hrs by microdilution method; format: functional; conditions: ATCC 90028, 48 h; summary of the method: as §1
[4] = test system: Candida parapsilosis; test: Antifungal activity against Candida parapsilosis ATCC 22019 after 24 hrs by microdilution method; format: functional; conditions: Lodderomyces parapsilosis, ATCC 22019, 24 h; summary of the method: as §1
[5] = test system: Candida parapsilosis; test: Antifungal activity against Candida parapsilosis ATCC 22019 after 48 hrs by microdilution method; format: functional; conditions: Lodderomyces parapsilosis, ATCC 22019, 48 h; summary of the method: as §1
[6] = test system: Pichia kudriavzevii; test: Antifungal activity against Candida krusei ATCC 6258 after 24 hrs by microdilution method; format: functional; conditions: ATCC 6258, 24 h; summary of the method: as §1
[7] = test system: Pichia kudriavzevii; test: Antifungal activity against Candida krusei ATCC 6258 after 48 hrs by microdilution method; format: functional; conditions: ATCC 6258, 48 h; summary of the method: as §1
[8] = test system: Pichia kudriavzevii; test: Antifungal activity against Candida krusei E28 after 24 hrs by microdilution method; format: functional; conditions: E28, 24 h; summary of the method: as §1
[9] = test system: Pichia kudriavzevii; test: Antifungal activity against Candida krusei E28 after 48 hrs by microdilution method; format: functional; conditions: E28, 48 h; summary of the method: as §1
[10] = test system: Candida tropicalis; test: Antifungal activity against Candida tropicalis 156 after 24 hrs by microdilution method; format: functional; conditions: Candida tropicalis, 156, 24 h; summary of the method: as §1
[11] = test system: Candida tropicalis; test: Antifungal activity against Candida tropicalis 156 after 48 hrs by microdilution method; format: functional; conditions: Candida tropicalis, 156, 48 h; summary of the method: as §1
[12] = test system: Nakaseomyces glabratus; test: Antifungal activity against Candida glabrata 20/I after 24 hrs by microdilution method; format: functional; summary of the method: as §1
[13] = test system: Nakaseomyces glabratus; test: Antifungal activity against Candida glabrata 20/I after 48 hrs by microdilution method; format: functional; summary of the method: as §1
[14] = test system: Clavispora lusitaniae; test: Antifungal activity against Candida lusitaniae 2446/I after 24 hrs by microdilution method; format: functional; summary of the method: as §1
[15] = test system: Clavispora lusitaniae; test: Antifungal activity against Candida lusitaniae 2446/I after 48 hrs by microdilution method; format: functional; summary of the method: as §1
[16] = test system: Trichosporon beigelii; test: Antifungal activity against Trichosporon beigelii 1188 after 24 hrs by microdilution method; format: functional; conditions: Trichosporon beigelii, 1188, 24 h; summary of the method: as §1
[17] = test system: Trichosporon beigelii; test: Antifungal activity against Trichosporon beigelii 1188 after 48 hrs by microdilution method; format: functional; conditions: Trichosporon beigelii, 1188, 48 h; summary of the method: as §1
[18] = test system: Aspergillus fumigatus; test: Antifungal activity against Aspergillus fumigatus 231 after 24 hrs by microdilution method; format: functional; conditions: Aspergillus fumigatus, 231, 24 h
Summary of the method: (§2)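 Filamentous strains held on Sabouraud dextrose agar. NCCLS M27-A broth microdilution in RPMI 1640 with L-glutamine and 0.165 M MOPS, pH 7.0. DMSO diluent ≤2% final; twofold dilutions 500–0.48. Inoculum 5 × 10³ ± 0.2 cfu mL⁻¹ final.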

[19] = test system: Aspergillus fumigatus; test: Antifungal activity against Aspergillus fumigatus 231 after 48 hrs by microdilution method; format: functional; conditions: Aspergillus fumigatus, 231, 48 h; summary of the method: as §2
[20] = test system: Lichtheimia corymbifera; test: Antifungal activity against Absidia corymbifera 272 after 24 hrs by microdilution method; format: functional; conditions: Lichtheimia corymbifera, 272, 24 h; summary of the method: as §2
[21] = test system: Lichtheimia corymbifera; test: Antifungal activity against Absidia corymbifera 272 after 48 hrs by microdilution method; format: functional; conditions: Lichtheimia corymbifera, 272, 48 h; summary of the method: as §2
[22] = test system: Trichophyton mentagrophytes; test: Antifungal activity against Trichophyton mentagrophytes 445 after 72 hrs by microdilution method; format: functional; conditions: Trichophyton mentagrophytes, 445, 72 h
Summary of the method: (§3)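 Dermatophyte held on Sabouraud dextrose agar. M27-A microdilution in MOPS-buffered (0.165 M, pH 7.0) RPMI 1640 with L-glutamine. DMSO ≤2% final; twofold dilutions 500–0.48. Inoculum 5 × 10³ ± 0.2 cfu mL⁻¹ final. Incubated at 35 °C; MIC read visually at 72 and 120 h as 80% inhibition of control growth; determined twice in duplicate.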

[23] = test system: Trichophyton mentagrophytes; test: Antifungal activity against Trichophyton mentagrophytes 445 after 120 hrs by microdilution method; format: functional; conditions: Trichophyton mentagrophytes, 445, 120 h; summary of the method: as §3
[24] = test system: L1210; test: Cytostatic activity against mouse L1210 cells after 72 hrs by XTT assay; format: functional, cell-based
Summary of the method: (§4)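 Leukemia cells (L1210 ATCC CCL 219, CCRF-CEM ATCC CCL 119, HL-60 ATCC CCL 240) grown in 24-well plates in RPMI 1640 with fetal calf serum. Growth assessed 72 h after drug addition. Viability measured by XTT spectrophotometric assay; potency given as IC50.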

[25] = test system: HL-60; test: Cytostatic activity against human HL60 cells after 72 hrs by XTT assay; format: functional, cell-based; conditions: hl-60; summary of the method: as §4
[26] = test system: CCRF-CEM; test: Cytostatic activity against human CCRF-CEM cells after 72 hrs by XTT assay; format: functional, cell-based; summary of the method: as §4
[27] = test system: Candida albicans; test: Antifungal activity against Candida albicans ATCC 44859 after 24 hrs by microdilution method; format: functional; conditions: ATCC 44859, 24 h; summary of the method: as §1
[28] = test system: HeLa S3; test: Cytostatic activity against human HeLaS3 cells after 48 hrs by XTT assay

Row | SMILES | MIC80 [1] [µM] | MIC80 [2] [µM] | MIC80 [3] [µM] | MIC80 [4] [µM] | MIC80 [5] [µM] | MIC80 [6] [µM] | MIC80 [7] [µM] | MIC80 [8] [µM] | MIC80 [9] [µM] | MIC80 [10] [µM] | MIC80 [11] [µM] | MIC80 [12] [µM] | MIC80 [13] [µM] | MIC80 [14] [µM] | MIC80 [15] [µM] | MIC80 [16] [µM] | MIC80 [17] [µM] | MIC80 [18] [µM] | MIC80 [19] [µM] | MIC80 [20] [µM] | further results
1 | O=C1OCC=C1c1ccc(Br)cc1 | 250 (≈ 59.8 µg/mL) | 500 (≈ 120 µg/mL) | 500 (≈ 120 µg/mL) | 250 (≈ 59.8 µg/mL) | 500 (≈ 120 µg/mL) | 250 (≈ 59.8 µg/mL) | 500 (≈ 120 µg/mL) | 250 (≈ 59.8 µg/mL) | 500 (≈ 120 µg/mL) | 250 (≈ 59.8 µg/mL) | 500 (≈ 120 µg/mL) | 500 (≈ 120 µg/mL) | 500 (≈ 120 µg/mL) | 500 (≈ 120 µg/mL) | 500 (≈ 120 µg/mL) | 250 (≈ 59.8 µg/mL) | 500 (≈ 120 µg/mL) | 250 (≈ 59.8 µg/mL) | 500 (≈ 120 µg/mL) | 500 (≈ 120 µg/mL) | MIC80 [21]: 500 µM (≈ 120 µg/mL); MIC80 [22]: 250 µM (≈ 59.8 µg/mL); MIC80 [23]: 250 µM (≈ 59.8 µg/mL); IC50 ([24]; l1210): Not Active; IC50 [25]: Not Active; IC50 ([26]; ccrf-cem): Not Active; MIC80 [27]: 250 µM (≈ 59.8 µg/mL); IC50 ([28]; hela s3): Not Active
2 | O=C1OC(COc2cccc(C(=O)O)c2)C=C1c1ccc(Br)cc1 (centres undefined) | 1.95 (≈ 0.759 µg/mL) | 3.9 (≈ 1.52 µg/mL) | 15.6 (≈ 6.08 µg/mL) | 15.6 (≈ 6.08 µg/mL) | 15.6 (≈ 6.08 µg/mL) | 15.6 (≈ 6.08 µg/mL) | 15.6 (≈ 6.08 µg/mL) | 15.6 (≈ 6.08 µg/mL) | 15.6 (≈ 6.08 µg/mL) | 7.81 (≈ 3.04 µg/mL) | 7.81 (≈ 3.04 µg/mL) | 1.95 (≈ 0.759 µg/mL) | 1.95 (≈ 0.759 µg/mL) | 7.81 (≈ 3.04 µg/mL) | 7.81 (≈ 3.04 µg/mL) | 15.6 (≈ 6.08 µg/mL) | 15.6 (≈ 6.08 µg/mL) | 1.95 (≈ 0.759 µg/mL) | 7.81 (≈ 3.04 µg/mL) | 62.5 (≈ 24.3 µg/mL) | MIC80 [21]: 62.5 µM (≈ 24.3 µg/mL); MIC80 [22]: 0.97 µM (≈ 0.378 µg/mL); MIC80 [23]: 1.95 µM (≈ 0.759 µg/mL); IC50 ([24]; Mus musculus, L1210, 72 h, read-out: IC50): 7.42 µM; IC50 [25]: Not Active; IC50 ([26]; Homo sapiens, CCRF-CEM, 72 h, read-out: IC50): 1.64 µM; MIC80 [27]: 0.97 µM (≈ 0.378 µg/mL); IC50 ([28]; Homo sapiens, HeLa S3, 48 h, read-out: IC50): 1.44 µM
3 | O=C1O/C(=C\COC(=O)c2ccccc2)C=C1c1ccc(Br)cc1 | > 500 | > 500 | > 500 | > 500 | > 500 | > 500 | > 500 | > 500 | > 500 | > 500 | > 500 | > 500 | > 500 | > 500 | > 500 | > 500 | > 500 | > 500 | > 500 | > 500 | MIC80 [21]: > 500 µM; MIC80 [22]: > 500 µM; MIC80 [23]: > 500 µM; IC50 ([24]; l1210): Not Active; IC50 [25]: Not Active; IC50 ([26]; ccrf-cem): Not Active; MIC80 [27]: > 500 µM; IC50 ([28]; hela s3): Not Active
